Results as given in PMC10651396 (The Journal of Cell Biology, 2023).
Numbering of substitutions follows the chain as printed. Where no end group is shown, it is not given here.

B1: GST-Aim21^CPI (Aim21 491-545) with His-Tda2 (Tda2/Aim21 complex) (complex, S. cerevisiae)
chain 1: QAKTGPLGGTRRGRGPRGRKLPSKVASVEKIEEDDNTNKIEIFNNWNVSSSFSKE
chain 2: MSMQIEIKDGRSDNSPLPERKLVTLIQESYDSLKDDNEINLSTESTSNLLIKLVLEKLEKHSSLYKYIASVTTLNIEGLNEENANFSLKNDIGASWESKKDGIFNYKLEDKNNNECYLITILWLHK
B2: CP: 6-histidine–tagged yeast actin capping protein, Cap1/Cap2 heterodimer (protein, UniProt P28495 2-268; P13517 2-287, looked up)
F-actin-capping protein … 1: SSSKFEEVINKIINDSPPGELREVYDDLIKITSENSKNTILDAIENYNVQNCIPIEVNGNSVIISKYNKEGAKFFDPVNSVIFSVNHLERKGLDIEPYEFTHAKIEKGQLKELHDKLHEYLLQSFPGDVSFAVYPVPEEISKISIIIVSTKYNPNNFWNGHWRSSYIYDLETRELSGQISTQVHYYEDGNVSFQSGKDINQSNVDDVVCTIRDIETNFENDLDLSFFDLNEKQFKALRRRLPVTRSKINWGSAIGSYRLGKNAAEGK
F-actin-capping protein … 2: SDAQFDAALDLLRRLNPTTLQENLNNLIELQPNLAQDLLSSVDVPLSTQKDSADSNREYLCCDYNRDIDSFRSPWSNTYYPELSPKDLQDSPFPSAPLRKLEILANDSFDVYRDLYYEGGISSVYLWDLNEEDFNGHDFAGVVLFKKNQSDHSNWDSIHVFEVTTSPSSPDSFNYRVTTTIILHLDKTKTDQNSHMMLSGNLTRQTEKDIAIDMSRPLDVIFTSHVANLGSLIEDIESQMRNLLETVYFEKTRDIFHQTKNAAIASSAEEANKDAQAEVIRGLQSL
modifications: His6 tag

How the values were obtained:
His-Cap1/2 (CP) = biological target: T1, His-Cap1/2 (CP) (Saccharomyces cerevisiae, UniProt P13517+P28495); type: biochemical; details: in words; yeast actin, CP 100 nM, 500 nM peptide
T1 sequence (P28495 1-268): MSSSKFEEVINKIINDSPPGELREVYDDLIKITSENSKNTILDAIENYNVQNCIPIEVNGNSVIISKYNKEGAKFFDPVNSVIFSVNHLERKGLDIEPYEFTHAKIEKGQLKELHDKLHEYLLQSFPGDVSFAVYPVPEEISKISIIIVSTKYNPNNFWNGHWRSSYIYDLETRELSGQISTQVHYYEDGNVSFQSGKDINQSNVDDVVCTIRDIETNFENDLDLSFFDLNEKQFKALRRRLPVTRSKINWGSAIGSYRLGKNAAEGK
T1 sequence (P13517 1-287): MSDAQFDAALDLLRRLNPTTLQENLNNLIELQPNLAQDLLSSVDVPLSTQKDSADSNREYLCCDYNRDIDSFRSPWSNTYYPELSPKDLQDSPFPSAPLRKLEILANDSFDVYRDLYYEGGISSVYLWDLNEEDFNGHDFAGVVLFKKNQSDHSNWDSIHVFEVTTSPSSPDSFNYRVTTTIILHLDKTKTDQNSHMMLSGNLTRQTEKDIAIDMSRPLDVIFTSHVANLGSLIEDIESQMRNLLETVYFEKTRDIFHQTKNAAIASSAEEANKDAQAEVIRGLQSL

His-Cap1/2 = test: GST pulldown of capping protein by GST-CPI motif fusions; type: binding, Saccharomyces cerevisiae; details: in words; SDS-PAGE and Coomassie staining; His-Tda2 added with Aim21 fusions
In short: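 Recombinant GST-CPI fusions and His-Cap1/2 were expressed in BL21 codon plus E. coli, affinity-purified, and dialyzed into PBS. GST protein (10 μg) was bound to glutathione Sepharose for 30 min at 4°C. Equimolar His-protein (His-Tda2 also for Aim21) was added for another 30 min. Resin was washed three times in PBS with 0.1–0.5% Triton X-100. Each pulldown was repeated independently.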

His-Cap1/2^D64A = biological target: T2, His-Cap1/2^D64A (S. cerevisiae, UniProt P28495 1-268; P13517 1-287, D64A); test: pull-down
T2 sequence (looked up) 1: T1 sequence (P28495 1-268)
T2 sequence (looked up) 2: T1 sequence (P13517 1-287) with D64A

[1] = biological target: T3, 6-histidine-tagged actin capping protein (His-Cap1/2) (S. cerevisiae, UniProt P28495 1-268; P13517 1-287); test: pull-down
T3 sequence (looked up) 1: T1 sequence (P28495 1-268)
T3 sequence (looked up) 2: T1 sequence (P13517 1-287)

His-Cap1/2^D88A = biological target: T4, His-Cap1/2^D88A (S. cerevisiae, UniProt P28495 1-268; P13517 1-287, D88A); test: pull-down
T4 sequence (looked up) 1: T1 sequence (P28495 1-268)
T4 sequence (looked up) 2: T1 sequence (P13517 1-287) with D88A

His-Cap1/2^D44A = biological target: T5, His-Cap1/2^D44A (S. cerevisiae, UniProt P28495 1-268; P13517 1-287, D44A); test: pull-down
T5 sequence (looked up) 1: T1 sequence (P28495 1-268)
T5 sequence (looked up) 2: T1 sequence (P13517 1-287) with D44A

[2] = test system: rabbit skeletal muscle actin; test: Pyrene actin polymerization assay, substance alone; type: biochemical; details: in words, capping protein 100 nM, 1 µM actin, 20% pyrene-labeled
In short: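 Rabbit skeletal muscle G-actin in G-buffer (pH 8, 0.2 mM ATP) was spun at 100,000 × g for 30 min at 4°C. It was Mg-exchanged (10 mM EGTA, 1 mM MgCl2) for 10 min at room temperature. Polymerization was started with 50 mM KCl, 2 mM MgCl2, 1 mM ATP and 1 mM EGTA (final). Pyrene fluorescence was read over time at ex 365/em 406 nm. Relative rate came from three independent assays, mean ± SEM.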

Molecule | effect on the capping function of CP (His-Cap1/2 (CP)) | binding result (His-Cap1/2^D64A) | binding result [1] | binding result (His-Cap1/2^D88A) | binding result (His-Cap1/2^D44A) | also measured
KETKPLVHPNKNRTRGPRRKLPTRV [Bsp1^CPI] | partially inhibited the capping function of CP | – | – | – | – | –
SNPDLPNKSNLKFNKPKGPLRKRRT [Twf1^CPI] | had no effect | – | – | – | – | –
GST-Inp51: GST fused to Inp51 fragment (874–900) (SIAGPTHSPTPIPEPKRGRKLPPPSSD; also: GST fusion, end not given here) | – | – | – | – | – | interaction with His-Cap1/2 in GST pulldown (His-Cap1/2): failed to pull down
KTGPLGGTRRGRGPRGRKLPSKVASVEKIEEDDNTNKIEIFNNWNVSS [Aim21^CPI] | partially inhibited the capping function of CP | – | – | – | – | –
B1 | – | binds | binds | binds | binds | –
KETKPLVHPNKNRTRGPRRKLPTRV (domain or fragment, S. cerevisiae) [GST-Bsp1^CPI (Bsp1 552-576)] | – | binds | binds | binds | binds | –
SNPDLPNKSNLKFNKPKGPLRKRRT (domain or fragment, S. cerevisiae) [GST-Twf1^CPI (Twf1 308-332)] | – | binds | binds | binds | binds | –
B2 | – | – | – | – | – | ability to cap actin filaments ([2]; listed as CP^1*): no ability to cap actin filaments; ability to cap actin filaments ([2]; listed as CP^2*): equivalent capping ability to CP
